From paper PMC3690275 (Journal of medicinal chemistry, 2013) come the findings set out here.

In data set [1] the test system is INS-1E β-cells. Kind of data set: caspase-3/7 assay in INS-1E β-cells. In kind it is cell-based, rat. In short, it runs like this: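 Rat INS-1E β-cells co-treated with a cytokine mixture and the test compound over a dose range; caspase-3/7 activity read after 48 h. IC50 is fitted from triplicate dose-responses. Maximum activity is expressed as % rescue from cytokine-induced caspase-3/7 activation. For the cytokine-optimization runs, values are the mean ± standard error of three independent experiments with six replicates each.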

The test system of data set [2] is STAT1. It is filed as cell-based, rat. The note with it: co-treatment with IFN-γ, 30 min, immunofluorescence imaging.
A short description of data set [3]: thermodynamic solubility assay. It is filed as physicochemical. The note with it: PBS pH 7.4, relative to compound 1.

Regarding `C[C@@H]1CN([C@@H](C)CO)C(=O)c2cccc(NC(=O)Nc3cccc4ccccc34)c2O[C@H]1CN(C)S(=O)(=O)c1ccc2c(c1)OCCO2` [Compound 1], the “protective effect in the caspase assay” value in data set [1] (condition A: standard concentrations of cytokines) is given as “small protective effect”. The “rescue efficacy in the caspase assay” value in data set [1] (condition B: IL-1β and TNF-α lowered 20- and 10-fold, IFN-γ increased 4-fold) is given as “higher rescue efficacy”. Also, the “reduction of caspase activity” value in data set [1] (condition C (IFN-γ 500 ng/mL), INS-1E β-cells, 48 h) worked out at 74%. In data set [2], the “effect on IFN-γ-induced nuclear localization of STAT1” value (“effect … of STAT1” below) was “nearly abolished this nuclear localization of STAT1”.

Consider `C[C@@H]1CN([C@@H](C)CO)C(=O)c2cccc(NC(=O)NCc3cccc4ccccc34)c2O[C@H]1CN(C)S(=O)(=O)c1ccc2c(c1)OCCO2` [Compound 7a], for which the “activity in the caspase assay (in words)” value in data set [1] (INS-1E β-cells) was “inactive”. The “effect … of STAT1” value in data set [2] is “did not inhibit nuclear translocation of STAT1”.

Consider `C[C@@H]1CN([C@@H](C)CO)C(=O)c2cccc(NC(=O)N(C)c3cccc4ccccc34)c2O[C@H]1CN(C)S(=O)(=O)c1ccc2c(c1)OCCO2` [Compound 7b], for which, in data set [3], the “fold increase in solubility compared to 1” value was determined as 110 fold. On the same count and under the same terms, next, `C[C@@H]1CN([C@@H](C)CO)C(=O)c2cccc(NC(=O)Nc3cccc4ncccc34)c2O[C@H]1CN(C)S(=O)(=O)c1ccc2c(c1)OCCO2` [Compound 7f]: 1400 fold. As for `C[C@@H]1CN([C@@H](C)CO)C(=O)c2cccc(NC(=O)Nc3cccc4cccnc34)c2O[C@H]1CN(C)S(=O)(=O)c1ccc2c(c1)OCCO2` [Compound 7i, N-(((2R,3R)-5-((S)-1-hydroxypropan-2-yl)-3-methyl-6-oxo-10-(3-(quinolin-8-yl)ureido)-3,4,5,6-tetrahydro-2H-benzo[b][1,5]oxazocin-2-yl)methyl)-N-methyl-2,3-dihydrobenzo[b][1,4]dioxine-6-sulfonamide], the “effect … of STAT1” value in data set [2] is reported as “nearly abolished this nuclear localization of STAT1”.
